Measurements taken from paper PMC5901702 (Journal of biomolecular screening, 2012).

Experiments:
bovine trypsin = molecular target: T1, bovine trypsin (Bos taurus, UniProt P00760); experiment: Target specificity: trypsin activity with a-factor–based peptide; format: biochemical; conditions: 100 µM compound; relative to DMSO control = 100%
T1 sequence (P00760 24-246): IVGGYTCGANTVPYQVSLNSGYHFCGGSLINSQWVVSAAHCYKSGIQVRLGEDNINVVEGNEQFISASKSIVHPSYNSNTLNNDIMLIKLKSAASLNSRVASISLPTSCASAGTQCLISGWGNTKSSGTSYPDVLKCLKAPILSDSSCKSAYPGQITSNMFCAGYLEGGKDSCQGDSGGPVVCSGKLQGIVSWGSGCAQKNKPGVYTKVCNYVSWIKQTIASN
Procedure, shortened: (§1)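 Single-dose specificity assay with a-factor–based fluorogenic peptide (50 µM) in 0.1 M KPi pH 7.6. Ste23p was used at 10 µg/mL and 30 °C; trypsin and pronase E at 0.5 µg/mL each under the 37 °C HTS conditions. Enzymes were preincubated 10 min with 100 µM compound. Triplicate rates were normalized by trypsin/pronase full digestion and given relative to DMSO control (100%).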

yeast Ste24p = molecular target: T2, yeast Ste24p (Saccharomyces cerevisiae, UniProt P47154); experiment: Target specificity: Ste24p activity; format: biochemical; conditions: 100 µM compound; relative to DMSO control = 100%
T2 sequence (P47154 1-453): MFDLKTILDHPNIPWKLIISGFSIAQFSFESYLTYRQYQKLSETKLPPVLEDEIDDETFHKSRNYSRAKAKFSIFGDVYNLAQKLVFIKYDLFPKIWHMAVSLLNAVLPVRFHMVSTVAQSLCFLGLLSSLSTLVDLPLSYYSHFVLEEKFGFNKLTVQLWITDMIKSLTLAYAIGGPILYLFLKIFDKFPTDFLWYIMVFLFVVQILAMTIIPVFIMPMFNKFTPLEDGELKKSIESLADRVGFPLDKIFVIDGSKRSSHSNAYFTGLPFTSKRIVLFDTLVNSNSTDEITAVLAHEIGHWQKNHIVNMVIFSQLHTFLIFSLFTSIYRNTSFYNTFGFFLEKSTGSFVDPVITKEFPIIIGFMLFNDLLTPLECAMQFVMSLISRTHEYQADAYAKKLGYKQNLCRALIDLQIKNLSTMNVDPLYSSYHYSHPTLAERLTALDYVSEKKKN
Procedure, shortened: (§2)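 Yeast-derived microsomes (250 µg/mL) enriched for Rce1p or Ste24p were preincubated 10 min with 100 µM compound. They were assayed with an internally quenched fluorogenic farnesylated K-Ras C-terminus–based peptide, read at 320/420 nm ex/em. Rates were in triplicate, normalized by trypsin/pronase complete digestion, and expressed relative to DMSO control (100%).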

rat IDE [1] = molecular target: T3, rat IDE (Rattus norvegicus, UniProt P35559); experiment: Insulin competition with a-factor–based substrate on rat IDE; format: biochemical; conditions: 100 µM compound; […] (IC50) insulin; 0.1 M KPi
T3 sequence (P35559 1-1019): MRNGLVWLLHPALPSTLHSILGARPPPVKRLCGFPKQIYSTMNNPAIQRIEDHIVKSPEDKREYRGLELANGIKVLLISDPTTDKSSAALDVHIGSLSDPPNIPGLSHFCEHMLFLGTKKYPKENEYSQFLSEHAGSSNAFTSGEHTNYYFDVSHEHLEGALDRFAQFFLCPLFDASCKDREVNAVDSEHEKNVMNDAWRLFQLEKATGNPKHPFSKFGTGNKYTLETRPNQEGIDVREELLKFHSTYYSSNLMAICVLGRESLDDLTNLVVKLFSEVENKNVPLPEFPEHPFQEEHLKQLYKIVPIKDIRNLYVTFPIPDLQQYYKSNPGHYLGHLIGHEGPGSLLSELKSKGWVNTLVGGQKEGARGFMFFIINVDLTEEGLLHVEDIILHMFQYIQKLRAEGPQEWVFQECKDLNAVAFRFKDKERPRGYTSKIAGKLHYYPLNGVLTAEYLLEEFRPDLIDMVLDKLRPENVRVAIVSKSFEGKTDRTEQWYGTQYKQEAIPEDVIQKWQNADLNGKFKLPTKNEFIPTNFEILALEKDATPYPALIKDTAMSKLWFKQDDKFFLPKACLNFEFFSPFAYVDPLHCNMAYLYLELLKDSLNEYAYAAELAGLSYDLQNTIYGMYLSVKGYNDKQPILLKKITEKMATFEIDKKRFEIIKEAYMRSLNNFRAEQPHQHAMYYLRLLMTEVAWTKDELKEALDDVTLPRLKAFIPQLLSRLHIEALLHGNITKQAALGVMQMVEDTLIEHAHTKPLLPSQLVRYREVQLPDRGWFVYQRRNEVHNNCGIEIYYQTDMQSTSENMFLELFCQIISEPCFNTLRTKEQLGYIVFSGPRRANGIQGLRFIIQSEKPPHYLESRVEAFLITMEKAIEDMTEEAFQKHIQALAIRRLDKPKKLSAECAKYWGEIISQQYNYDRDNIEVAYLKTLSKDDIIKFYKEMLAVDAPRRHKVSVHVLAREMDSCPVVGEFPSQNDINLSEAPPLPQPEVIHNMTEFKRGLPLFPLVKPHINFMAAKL

yeast Rce1p = molecular target: T4, yeast Rce1p (Saccharomyces cerevisiae, UniProt Q03530); experiment: Target specificity: Rce1p activity; format: biochemical; conditions: 100 µM compound; relative to DMSO control = 100%
T4 sequence (Q03530 1-315): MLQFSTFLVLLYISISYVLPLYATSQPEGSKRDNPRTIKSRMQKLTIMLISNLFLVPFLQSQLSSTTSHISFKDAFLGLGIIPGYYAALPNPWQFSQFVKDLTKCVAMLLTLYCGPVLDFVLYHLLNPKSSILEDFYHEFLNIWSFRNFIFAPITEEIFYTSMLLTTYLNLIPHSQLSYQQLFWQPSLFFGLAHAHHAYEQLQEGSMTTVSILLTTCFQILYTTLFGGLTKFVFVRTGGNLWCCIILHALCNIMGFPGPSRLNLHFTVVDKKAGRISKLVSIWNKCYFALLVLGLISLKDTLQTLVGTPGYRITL
Procedure, shortened: as §2

pronase E = experiment: Target specificity: pronase E activity with a-factor–based peptide; format: biochemical; conditions: 100 µM compound; relative to DMSO control = 100%
Procedure, shortened: as §1

rat IDE [2] = molecular target: T3, rat IDE; experiment: ATP effect on rat IDE activity and activators; format: biochemical; conditions: Tris/BSA, 1 mM ATP
Procedure, shortened: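 Rat IDE (87.7 nM) with 50 µM a-factor–based internally quenched fluorogenic substrate in 50 mM Tris pH 7.5 containing BSA and 1 mM ATP. Compounds were used at optimal levels taken from Tris/BSA dose-response curves. ATP titration (0–10 mM) was also run in 0.1 M KPi pH 7.6 or Tris/BSA. Activity is % of water- or DMSO-treated control, n = 4.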

rat IDE [3] = molecular target: T3, rat IDE; experiment: Native PAGE mobility shift of rat IDE; format: binding; conditions: 100 µM compound; 60 min at 37 °C
Procedure, shortened: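 Rat IDE was preincubated 60 min at 37 °C with compound (100 µM) or ATP (3 mM). It was mixed 1:1 with 2× native sample buffer (0.6 M Tris-HCl pH 6.8, 20% glycerol, bromophenol blue), run on 10% native PAGE at 4 °C and silver-stained.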

SMILES	% Activity Trypsin (bovine trypsin)	% Activity Ste24p (yeast Ste24p)	ability to stimulate IDE activity in presence of insulin (rat IDE [1])	% Activity Rce1p (yeast Rce1p)	% Activity Pronase (pronase E)	activation over the ATP-only condition (rat IDE [2]; compound 125 µM)	native PAGE mobility shift of IDE (rat IDE [3])	% activity relative to ATP-only condition (rat IDE [2]; compound 500 µM)
O=S(=O)(O)CCCc1cccc2ccccc12 [Compound 1]	94.2 ± 0.3%	97.2 ± 12.7%	retained their ability to stimulate IDE activity	89.7 ± 3.8%	100.9 ± 0.1%			
Cn1ncc2c(NCCc3ccccc3)nc(Cl)nc21 [Compound 2]	115.1 ± 3.9%	93.0 ± 6.8%		83.2 ± 3.4%	89.2 ± 0.6%			
O=S(=O)(O)c1cc(O)c2c(O)c(N=Nc3cccc4ccccc34)c(S(=O)(=O)O)cc2c1 [Compound 3]	99.3 ± 2.2%		retained their ability to stimulate IDE activity		103.8 ± 0.1%	approximately 25%	did not reveal a mobility shift	
Nc1nc(SCc2ccccc2Cl)cc(C(=O)O)n1 [Compound 5]	94.3 ± 5.4%	131.4 ± 18.8%	retained their ability to stimulate IDE activity	101.2 ± 11.0%				> 250%
O=C(CCN1CC2CCC(CC2)C1)c1cccs1 [Compound 6]	111.5 ± 2.8%	98.6 ± 9.9%		90.1 ± 1.0%	104.4 ± 0.0%		noticeable shift	
O=C(O)c1ccc(Oc2nc3ccccc3s2)cc1 [Compound 7]	111.0 ± 1.2%	92.8 ± 13.1%	retained their ability to stimulate IDE activity	89.6 ± 2.4%	104.3 ± 0.9%			
O=[N+]([O-])/C=C/c1cc2ccccc2[nH]1 [Compound 8]	101.8 ± 1.8%	89.2 ± 10.7%			93.3 ± 1.8%		noticeable shift	
